# Results of several laboratories.
# GIPR: Gastric inhibitory polypeptide receptor (GIPR, Homo sapiens, UniProt P48546)
# SLC22A11: Solute carrier family 22 member 11 (SLC22A11, Homo sapiens, UniProt Q9NSA0)
SMILES,target,effect on,mode,technique,concentration,quantity,value
CC[C@H](C)[C@H](NC(=O)[C@H](CO)NC(=O)[C@H](Cc1ccc(O)cc1)NC(=O)[C@H](CC(=O)O)NC(=O)[C@H](CO)NC(=O)[C@@H](NC(=O)[C@H](Cc1ccccc1)NC(=O)[C@@H](NC(=O)CNC(=O)[C@H](CCC(=O)O)NC(=O)[C@@H](C)NC(=O)[C@@H](N)Cc1ccc(O)cc1)[C@@H](C)O)[C@@H](C)CC)C(=O)N[C@@H](C)C(=O)N[C@@H](CCSC)C(=O)N[C@@H](CC(=O)O)C(=O)N[C@@H](CCCCN)C(=O)N[C@H](C(=O)N[C@@H](Cc1c[nH]cn1)C(=O)N[C@@H](CCC(N)=O)C(=O)N[C@@H](CCC(N)=O)C(=O)N[C@@H](CC(=O)O)C(=O)N[C@@H](Cc1ccccc1)C(=O)N[C@H](C(=O)N[C@@H](CC(N)=O)C(=O)N[C@@H](Cc1c[nH]c2ccccc12)C(=O)N[C@@H](CC(C)C)C(=O)N[C@@H](CC(C)C)C(=O)N[C@@H](C)C(=O)N[C@@H](CCC(N)=O)C(=O)NCC(=O)N1CCC[C@H]1C(=O)N[C@@H](CO)C(=O)N[C@@H](CO)C(=O)NCC(=O)N[C@@H](C)C(=O)N1CCC[C@H]1C(=O)N1CCC[C@H]1C(=O)N1CCC[C@H]1C(=O)N[C@@H](CO)C(=O)N[C@@H](CCCCN)C(N)=O)C(C)C)[C@@H](C)CC,GIPR,β-arrestin recruitment,agonist,,,Emax,103%
c1cncc([C@@H]2CCCN2)c1,"5-hydroxytryptamine receptor 3A (HTR3A, Homo sapiens, UniProt P46098)",ligand displacement,,radioligand,50 µM,inhibition,-3.09%
CCCCCCCCCc1ccc(OCCOCCOCCOCCOCCOCCOCCOCCOCCO)cc1,SLC22A11,transporter uptake,inhibitor,,25 µM,inhibition,79.9%
CC(C)CC(=O)OC[C@H]1O[C@@](C#N)(c2ccc3c(N)ncnn23)[C@H](O)[C@@H]1O,"Alpha-2A adrenergic receptor (ADRA2A, Homo sapiens, UniProt P08913)",cell-free assay,,,20 µM,inhibition,6%
CC[C@H](C)[C@H](NC(=O)[C@H](CO)NC(=O)[C@H](Cc1ccc(O)cc1)NC(=O)[C@H](CC(=O)O)NC(=O)[C@H](CO)NC(=O)[C@@H](NC(=O)[C@H](Cc1ccccc1)NC(=O)[C@@H](NC(=O)CNC(=O)[C@H](CCC(=O)O)NC(=O)CCNC(=O)C1(c2ccc(Cl)cc2)CCOCC1)[C@@H](C)O)[C@@H](C)CC)C(=O)N[C@@H](C)C(=O)N[C@@H](CCSC)C(=O)N[C@@H](CC(=O)O)C(=O)N[C@@H](CCCCN)C(=O)N[C@H](C(=O)N[C@@H](Cc1c[nH]cn1)C(=O)N[C@@H](CCC(N)=O)C(=O)N[C@@H](CCC(N)=O)C(=O)N[C@@H](CC(=O)O)C(=O)N[C@@H](Cc1ccccc1)C(=O)N[C@H](C(=O)N[C@@H](CC(N)=O)C(=O)N[C@@H](Cc1c[nH]c2ccccc12)C(=O)N[C@@H](CC(C)C)C(=O)N[C@@H](CC(C)C)C(=O)N[C@@H](C)C(=O)N[C@@H](CCC(N)=O)C(=O)NCC(=O)N1CCC[C@H]1C(=O)N[C@@H](CO)C(=O)N[C@@H](CO)C(=O)NCC(=O)N[C@@H](C)C(=O)N1CCC[C@H]1C(=O)N1CCC[C@H]1C(=O)N1CCC[C@H]1C(=O)N[C@@H](CO)C(=O)N[C@@H](CCCCN)C(N)=O)C(C)C)[C@@H](C)CC,GIPR,β-arrestin recruitment,agonist,,,Emax,14%
Cn1c(=O)c2[nH]cnc2n(C)c1=O,SLC22A11,transporter uptake,inhibitor,,25 µM,inhibition,81.6%
[2H]c1c([2H])c([C@]2([2H])CCCN2C(=O)C(C)(C)Oc2ccc3cn[nH]c3c2)c([2H])c([2H])c1C([2H])([2H])[2H],"Receptor tyrosine-protein kinase erbB-2 (ERBB2, Homo sapiens, UniProt P04626)",binding,,competition with immobilised ligand,1 µM,remaining binding,83%
CN1CCC[C@H]1c1cccnc1,"Delta-type opioid receptor (OPRD1, Homo sapiens, UniProt P41143)",ligand displacement,,,50 µM,inhibition,-7.8%
